The source made the active and inactive calls. The calls are words filed in the database; no cut-off is given here.
How the values were obtained:
Dipeptidyl peptidase 4 [1] = target: T1, Dipeptidyl peptidase 4 (Homo sapiens, UniProt P27487); experiment: Conversion of prodrug to parent drug NAP-TSAO-T catalyzed by CD26 after 4 hrs; type: ADME; parameters: concentration or dose not given beside the values
CCRF-CEM [2] = experiment: Antiviral activity against HIV2 assessed as inhibition of HIV2-induced cytopathicity in CEM cells; type: functional, cell-based
Outline: (§1)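 CEM and MT-4 cell cultures infected with HIV-1 or HIV-2, with compounds diluted into culture medium from DMSO stocks. Antiviral activity is read at day 4 post-infection and reported as EC50.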

Dipeptidyl peptidase 4 [3] = target: T1, Dipeptidyl peptidase 4; experiment: Conversion of prodrug to parent drug NAP-TSAO-T catalyzed by CD26 after 1 hr; type: ADME; parameters: concentration or dose not given beside the values
CCRF-CEM [4] = experiment: Antiviral activity against HIV1 assessed as inhibition of HIV1-induced cytopathicity in CEM cells; type: functional, cell-based; settings: Homo sapiens; outline: as §1
MT4 [5] = experiment: Antiviral activity against HIV2 assessed as inhibition of HIV2-induced cytopathicity in MT4 cells; type: functional, cell-based; outline: as §1
MT4 [6] = experiment: Antiproliferative activity against human MT4 cell line; type: functional
Outline: (§2)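 Cytostatic assay: compounds made up as DMSO stocks and diluted in culture medium. CC50 is the concentration that inhibits MT-4 or CEM cell proliferation by 50%.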

CCRF-CEM [7] = experiment: Antiproliferative activity against human CEM cell line; type: functional; outline: as §2
[8] = target: Human immunodeficiency virus type 1 reverse transcriptase (Human immunodeficiency virus 1, UniProt Q72547); experiment: Inhibition of recombinant HIV1 reverse transcriptase
Dipeptidyl peptidase 4 [9] = target: T1, Dipeptidyl peptidase 4; experiment: Conversion of prodrug to parent drug NAP-TSAO-T catalyzed by CD26 after 24 hrs; type: ADME; parameters: concentration or dose not given beside the values
MT4 [10] = experiment: Antiviral activity against HIV1 assessed as inhibition of HIV1-induced cytopathicity in MT4 cells; type: functional, cell-based; settings: Homo sapiens; outline: as §1
Bos taurus = species on record: Bos taurus; experiment: Inhibition of bovine serum-catalyzed prodrug Val-Pro-NAP-TSAO-T conversion to parent drug NAP-TSAO-T; type: organism-based; settings: cattle
Homo sapiens = species on record: Homo sapiens; experiment: Inhibition of human serum-catalyzed prodrug Val-Pro-NAP-TSAO-T conversion to parent drug NAP-TSAO-T; type: organism-based
Dipeptidyl peptidase 4 [11] = target: T1, Dipeptidyl peptidase 4; experiment: Inhibition of CD26-catalyzed GlyPro-pNA hydrolysis

T1 sequence (P27487 whole entry): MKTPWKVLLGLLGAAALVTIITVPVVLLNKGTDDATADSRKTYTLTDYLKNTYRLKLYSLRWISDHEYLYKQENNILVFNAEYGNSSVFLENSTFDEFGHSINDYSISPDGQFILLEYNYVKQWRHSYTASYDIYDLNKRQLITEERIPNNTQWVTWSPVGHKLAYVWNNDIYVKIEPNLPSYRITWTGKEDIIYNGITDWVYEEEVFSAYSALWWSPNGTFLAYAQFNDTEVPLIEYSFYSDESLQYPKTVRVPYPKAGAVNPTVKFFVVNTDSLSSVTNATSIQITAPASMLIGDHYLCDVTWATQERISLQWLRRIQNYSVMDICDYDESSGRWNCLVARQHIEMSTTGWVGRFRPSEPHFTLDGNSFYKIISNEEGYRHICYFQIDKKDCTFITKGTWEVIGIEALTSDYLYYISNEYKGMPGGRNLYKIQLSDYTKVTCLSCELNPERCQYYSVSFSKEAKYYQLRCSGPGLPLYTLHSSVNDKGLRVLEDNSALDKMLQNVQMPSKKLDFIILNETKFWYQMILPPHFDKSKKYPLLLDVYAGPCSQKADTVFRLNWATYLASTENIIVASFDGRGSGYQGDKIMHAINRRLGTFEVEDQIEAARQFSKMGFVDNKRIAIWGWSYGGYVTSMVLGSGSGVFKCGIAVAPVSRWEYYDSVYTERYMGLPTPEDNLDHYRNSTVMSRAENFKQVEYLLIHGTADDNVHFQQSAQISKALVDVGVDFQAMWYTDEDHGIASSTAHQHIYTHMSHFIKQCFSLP

Structure (SMILES) | Activity (Dipeptidyl peptidase 4 [1]) | Activity (Dipeptidyl peptidase 4 [3]) | EC50 (CCRF-CEM [4]) | IC50 [8] | Activity (Dipeptidyl peptidase 4 [9]) | Inhibition (Bos taurus) | Inhibition (Homo sapiens) | Activity (Dipeptidyl peptidase 4 [11]) | Activity (CCRF-CEM [2]) | Activity (MT4 [5]) | CC50 (MT4 [6]) | CC50 (CCRF-CEM [7]) | EC50 (MT4 [10])
Cc1cn(C2OC(CO[Si](C)(C)C(C)(C)C)C3(OS(=O)(=O)C=C3N)C2O[Si](C)(C)C(C)(C)C)c(=O)n(CCCNC(=O)CNC(=O)[C@@H](N)C(C)C)c1=O (some centres not stated) | 0% | 0% | 0.05 µM | 3.8 µM | 0% |  |  |  | inactive | inactive | 9.9 µM | 10 µM | 0.14 µM
Cc1cn(C2OC(CO[Si](C)(C)C(C)(C)C)C3(OS(=O)(=O)C=C3N)C2O[Si](C)(C)C(C)(C)C)c(=O)n(CCCNC(=O)[C@@H]2CCCN2C(=O)[C@@H](N)CCC(=O)O)c1=O (some centres not stated) | 48% |  | 0.26 µM |  | 92% |  |  |  | inactive | inactive | 64 µM | 30 µM | 0.49 µM
Cc1cn([C@@H]2O[C@H](CO[Si](C)(C)C(C)(C)C)[C@@]3(OS(=O)(=O)C=C3N)[C@H]2O[Si](C)(C)C(C)(C)C)c(=O)n(CCCN)c1=O |  |  | 0.14 µM |  |  |  |  |  | inactive | inactive | 14 µM | 12 µM | 0.52 µM
CC[C@H](C)[C@H](N)C(=O)N1CCCC1 |  |  |  |  |  | > 80% | > 80% |  |  |  |  |  | 
Cc1cn(C2OC(CO[Si](C)(C)C(C)(C)C)C3(OS(=O)(=O)C=C3N)C2O[Si](C)(C)C(C)(C)C)c(=O)n(CCCNC(=O)[C@@H]2CCCN2C(=O)[C@@H](N)CCCCN)c1=O (some centres not stated) | 85% |  | 0.16 µM | 4.7 µM | 99% |  |  |  | inactive | inactive | 87 µM | 47 µM | 
Cc1cn(C2OC(CO[Si](C)(C)C(C)(C)C)C3(OS(=O)(=O)C=C3N)C2O[Si](C)(C)C(C)(C)C)c(=O)n(CCCNC(=O)[C@H]2CCCN2C(=O)[C@@H](N)C(C)C)c1=O (some centres not stated) | 2.2% | 0% | 0.09 µM | 22 µM | 4.2% |  |  |  | inactive | inactive | 22 µM | 11 µM | 0.49 µM
Cc1cn(C2OC(CO[Si](C)(C)C(C)(C)C)C3(OS(=O)(=O)C=C3N)C2O[Si](C)(C)C(C)(C)C)c(=O)n(CCCNC(=O)[C@@H]2CCCN2C(=O)CN)c1=O (some centres not stated) | 20% | 5% | 0.2 µM | 13 µM | 58% |  |  |  | inactive | inactive | 13 µM | 51 µM | 0.39 µM
Cc1cn(C2OC(CO[Si](C)(C)C(C)(C)C)C3(OS(=O)(=O)C=C3N)C2O[Si](C)(C)C(C)(C)C)c(=O)n(CCCNC(=O)[C@@H]2CCCN2C(=O)[C@@H](NC(=O)OCc2ccccc2)C(C)C)c1=O (some centres not stated) | 0% | 0% |  |  | 0% |  |  | Not Active |  |  |  |  | 
Cc1cn(C2OC(CO[Si](C)(C)C(C)(C)C)C3(OS(=O)(=O)C=C3N)C2O[Si](C)(C)C(C)(C)C)c(=O)n(CCCNC(=O)[C@@H](N)C(C)C)c1=O (some centres not stated) |  |  | 0.06 µM | 6.7 µM |  |  |  |  | inactive | inactive | 8.2 µM | 9.6 µM | 0.3 µM
Cc1cn(C2OC(CO[Si](C)(C)C(C)(C)C)C3(OS(=O)(=O)C=C3N)C2O[Si](C)(C)C(C)(C)C)c(=O)n(CCCNC(=O)[C@@H]2CCCN2C(=O)[C@@H](N)Cc2ccc(O)cc2)c1=O (some centres not stated) | 66% | 43% | 0.15 µM | 8.1 µM | 79% |  |  |  | inactive | inactive | 11 µM | 10 µM | 0.14 µM
Cc1cn(C2OC(CO[Si](C)(C)C(C)(C)C)C3(OS(=O)(=O)C=C3N)C2O[Si](C)(C)C(C)(C)C)c(=O)n(CCCNC(=O)[C@@H]2C[C@@H](OCc3ccccc3)CN2C(=O)[C@@H](N)C(C)C)c1=O (some centres not stated) | 0% |  | 0.09 µM | 28 µM | 0% |  |  |  | inactive | inactive | 2 µM | 2.1 µM | 0.27 µM
Cc1cn(C2OC(CO[Si](C)(C)C(C)(C)C)C3(OS(=O)(=O)C=C3N)C2O[Si](C)(C)C(C)(C)C)c(=O)n(CCCNC(=O)[C@@H]2CCCN2C(=O)[C@@H](N)CC(N)=O)c1=O (some centres not stated) | 27% |  | 0.37 µM | 4 µM | 73% |  |  |  | inactive | inactive | 22 µM | 25 µM | 0.59 µM

More lines, main results first:

Activity (Dipeptidyl peptidase 4 [1]) | Activity (Dipeptidyl peptidase 4 [3]) | EC50 (CCRF-CEM [4]) | IC50 [8] | Activity (Dipeptidyl peptidase 4 [9]) | Inhibition (Bos taurus) | Inhibition (Homo sapiens) | Activity (Dipeptidyl peptidase 4 [11]) | Structure (SMILES) | Activity (CCRF-CEM [2]) | Activity (MT4 [5]) | CC50 (MT4 [6]) | CC50 (CCRF-CEM [7]) | EC50 (MT4 [10])
7.9% |  | 1.1 µM | 7.2 µM | 30% |  |  |  | Cc1cn(C2OC(CO[Si](C)(C)C(C)(C)C)C3(OS(=O)(=O)C=C3N)C2O[Si](C)(C)C(C)(C)C)c(=O)n(CCCNC(=O)[C@@H]2CCCN2C(=O)[C@@H](N)CC(=O)O)c1=O (some centres not stated) | inactive | inactive | 69 µM | ≥ 125 µM | 1.2 µM
 |  |  |  |  | > 80% | > 80% |  | CC[C@H](C)[C@H](N)C(=O)N1CCC[C@H]1C(=O)N[C@H](C(=O)O)[C@@H](C)CC [DIPROTIN A] |  |  |  |  | 
0% | 0% | 0.19 µM | 4.6 µM | 0% |  |  |  | Cc1cn(C2OC(CO[Si](C)(C)C(C)(C)C)C3(OS(=O)(=O)C=C3N)C2O[Si](C)(C)C(C)(C)C)c(=O)n(CCCNC(=O)[C@H](CC(C)C)NC(=O)[C@@H](N)C(C)C)c1=O (some centres not stated) | inactive | inactive | 13 µM | 11 µM | 0.21 µM
0% | 0% | 0.35 µM | 4.8 µM | 0% |  |  |  | Cc1cn(C2OC(CO[Si](C)(C)C(C)(C)C)C3(OS(=O)(=O)C=C3N)C2O[Si](C)(C)C(C)(C)C)c(=O)n(CCCNC(=O)[C@@H]2[C@@H](O)[C@@H](O)CN2C(=O)[C@@H](N)C(C)C)c1=O (some centres not stated) | inactive | inactive | 46 µM | 51 µM | 0.77 µM
37% |  | 0.1 µM |  | 58% |  |  |  | Cc1cn(C2OC(CO[Si](C)(C)C(C)(C)C)C3(OS(=O)(=O)C=C3N)C2O[Si](C)(C)C(C)(C)C)c(=O)n(CCCNC(=O)[C@@H]2CCCN2C(=O)[C@@H](N)Cc2ccccc2)c1=O (some centres not stated) | inactive | inactive | 19 µM | 14 µM | 0.2 µM
81% |  | 0.42 µM |  | 88% |  |  |  | Cc1cn(C2OC(CO[Si](C)(C)C(C)(C)C)C3(OS(=O)(=O)C=C3N)C2O[Si](C)(C)C(C)(C)C)c(=O)n(CCCNC(=O)[C@@H]2CCCN2C(=O)[C@H](C)N)c1=O (some centres not stated) | inactive | inactive | 20 µM | 19 µM | 0.3 µM
0% | 0% | 0.09 µM | 6.8 µM | 0% |  |  |  | Cc1cn(C2OC(CO[Si](C)(C)C(C)(C)C)C3(OS(=O)(=O)C=C3N)C2O[Si](C)(C)C(C)(C)C)c(=O)n(CCCNC(=O)[C@H](Cc2ccccc2)NC(=O)[C@@H](N)C(C)C)c1=O (some centres not stated) | inactive | inactive | 14 µM | 10 µM | 0.26 µM
 |  | 0.07 µM | 4.4 µM |  |  |  |  | Cc1cn(C2OC(CO[Si](C)(C)C(C)(C)C)C3(OS(=O)(=O)C=C3N)C2O[Si](C)(C)C(C)(C)C)c(=O)n(CCCNC(=O)[C@@H](NC(=O)[C@@H]2CCCN2C(=O)[C@@H](N)C(C)C)C(C)C)c1=O (some centres not stated) | inactive | inactive | 11 µM | 11 µM | 0.22 µM
18% | 4.1% | 0.4 µM | 16 µM | 43% |  |  |  | Cc1cn(C2OC(CO[Si](C)(C)C(C)(C)C)C3(OS(=O)(=O)C=C3N)C2O[Si](C)(C)C(C)(C)C)c(=O)n(CCCNC(=O)[C@@H]2C[C@@H](O)CN2C(=O)[C@@H](N)C(C)C)c1=O (some centres not stated) | inactive | inactive | 10 µM | 15 µM | 0.41 µM
6.5% | 0% | 0.08 µM | 5.4 µM | 35% |  |  |  | Cc1cn(C2OC(CO[Si](C)(C)C(C)(C)C)C3(OS(=O)(=O)C=C3N)C2O[Si](C)(C)C(C)(C)C)c(=O)n(CCCNC(=O)[C@H](C)NC(=O)[C@@H](N)C(C)C)c1=O (some centres not stated) | inactive | inactive | 22 µM | 11 µM | 0.23 µM

Reference: ChEMBL document CHEMBL1146037, “Design and discovery of a novel dipeptidyl-peptidase IV (CD26)-based prodrug approach” (J Med Chem, 2006)
